The target in experiment [1] is Muscarinic acetylcholine receptor M2 (Homo sapiens) (UniProt P08172). Put plainly: Inhibition of binding of 0.1 nM [3H]quinuclidinyl benzilate to Muscarinic acetylcholine receptor M2 in membranes of transfected CHO cells in the absence of GTP.
Experiment [2] has as its target Muscarinic acetylcholine receptor M4 (Homo sapiens) (UniProt P08173). The experiment can be described thus: Inhibitory activity against [3H]-cyclic AMP accumulation in CHO transfected cells mediated by Muscarinic acetylcholine receptor M4.
Experiment [3] deals with Muscarinic acetylcholine receptor M2 (Homo sapiens) (UniProt P08172). The experiment can be described thus: Inhibition of binding of 0.1 nM [3H]quinuclidinyl benzilate to Muscarinic acetylcholine receptor M2 in membranes of transfected CHO cells in the presence of 10 uM GTP.
Experiment [4] deals with Muscarinic acetylcholine receptor M1 (Homo sapiens) (UniProt P11229). Put plainly: Inhibitory activity against stimulation of [3H]inositol monophosphate accumulation in [3H]inositol-labelled CHO transfected cells mediated by Muscarinic acetylcholine receptor M1.
Experiment [5] addresses T1, Muscarinic acetylcholine receptor M1 (Homo sapiens, UniProt P11229).
T1 sequence (P11229 whole entry): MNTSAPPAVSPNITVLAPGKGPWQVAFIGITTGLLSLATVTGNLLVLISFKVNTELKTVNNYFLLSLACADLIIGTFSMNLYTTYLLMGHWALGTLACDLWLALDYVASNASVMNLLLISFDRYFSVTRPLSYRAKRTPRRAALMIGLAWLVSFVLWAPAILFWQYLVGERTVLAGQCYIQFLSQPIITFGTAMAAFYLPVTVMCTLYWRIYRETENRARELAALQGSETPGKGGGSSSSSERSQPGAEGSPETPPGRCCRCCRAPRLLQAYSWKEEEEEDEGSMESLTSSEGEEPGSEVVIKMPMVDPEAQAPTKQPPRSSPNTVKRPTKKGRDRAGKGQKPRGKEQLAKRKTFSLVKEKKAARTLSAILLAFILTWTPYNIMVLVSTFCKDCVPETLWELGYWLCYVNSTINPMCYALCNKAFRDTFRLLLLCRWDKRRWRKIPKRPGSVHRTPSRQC
Put plainly: Inhibition of binding of [3H]quinuclidinyl benzilate to muscarinic receptors in membranes of CHO cells transfected with Muscarinic acetylcholine receptor M1. The class given is cell membranes. The essentials: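 Membranes from CHO cells expressing human M1 receptor, harvested at 80-100% confluence. Competition against 0.2 nM [3H]quinuclidinyl benzilate in 25 mM sodium phosphate pH 7.4 with 5 mM MgCl2; 30 min at 37 °C, triplicate. Nonspecific binding with 10 μM atropine. Filtration and scintillation counting.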

Experiment [6] has as its target T2, Muscarinic acetylcholine receptor M2 (Homo sapiens, UniProt P08172).
T2 sequence (P08172 whole entry): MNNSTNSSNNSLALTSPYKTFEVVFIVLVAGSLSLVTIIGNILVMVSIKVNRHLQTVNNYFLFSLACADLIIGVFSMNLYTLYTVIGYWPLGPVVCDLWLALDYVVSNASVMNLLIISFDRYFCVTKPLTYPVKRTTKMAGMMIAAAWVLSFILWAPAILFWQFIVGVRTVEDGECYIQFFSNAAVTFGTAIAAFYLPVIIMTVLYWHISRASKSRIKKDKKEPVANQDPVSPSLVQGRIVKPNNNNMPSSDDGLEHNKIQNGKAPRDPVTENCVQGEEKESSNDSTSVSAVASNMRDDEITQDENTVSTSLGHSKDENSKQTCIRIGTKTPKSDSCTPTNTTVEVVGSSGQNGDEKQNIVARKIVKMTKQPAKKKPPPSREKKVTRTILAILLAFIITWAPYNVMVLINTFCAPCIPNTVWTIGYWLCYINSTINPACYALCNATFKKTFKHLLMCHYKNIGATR
Put plainly: Inhibitory activity against [3H]quinuclidinyl Benzilate binding to Muscarinic acetylcholine receptor M2 in the presence of GTP. A digest of the protocol:
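Membranes from CHO cells expressing human M2 receptor. Competition against 0.1 nM [3H]quinuclidinyl benzilate in 25 mM sodium phosphate pH 7.4, 5 mM MgCl2, without or with 10 μM GTP; 30 min at 37 °C, triplicate. Nonspecific binding with 1 μM atropine. Filtration, scintillation counting.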

In experiment [7] the target is T3, Muscarinic acetylcholine receptor M1 (Rattus norvegicus, UniProt P08482).
T3 sequence (P08482 whole entry): T1 sequence (P11229 whole entry) with A5V, T254S, P309S, R320K, A337G, I413V
The experiment can be described thus: Affinity versus [3H]oxotremorine M (agonist) binding to Muscarinic acetylcholine receptor M1 in Rat Cerebral Cortical Membranes, (Kd=[…]).

For experiment [8], the target named is T4, Muscarinic acetylcholine receptor M3 (Homo sapiens, UniProt P20309). The experiment can be described thus: Inhibition of binding of [3H]quinuclidinyl benzilate to muscarinic receptors in membranes of CHO cells transfected with Muscarinic acetylcholine receptor M3. The class given is cell membranes.
Target sequence in this assay (P20309 whole entry): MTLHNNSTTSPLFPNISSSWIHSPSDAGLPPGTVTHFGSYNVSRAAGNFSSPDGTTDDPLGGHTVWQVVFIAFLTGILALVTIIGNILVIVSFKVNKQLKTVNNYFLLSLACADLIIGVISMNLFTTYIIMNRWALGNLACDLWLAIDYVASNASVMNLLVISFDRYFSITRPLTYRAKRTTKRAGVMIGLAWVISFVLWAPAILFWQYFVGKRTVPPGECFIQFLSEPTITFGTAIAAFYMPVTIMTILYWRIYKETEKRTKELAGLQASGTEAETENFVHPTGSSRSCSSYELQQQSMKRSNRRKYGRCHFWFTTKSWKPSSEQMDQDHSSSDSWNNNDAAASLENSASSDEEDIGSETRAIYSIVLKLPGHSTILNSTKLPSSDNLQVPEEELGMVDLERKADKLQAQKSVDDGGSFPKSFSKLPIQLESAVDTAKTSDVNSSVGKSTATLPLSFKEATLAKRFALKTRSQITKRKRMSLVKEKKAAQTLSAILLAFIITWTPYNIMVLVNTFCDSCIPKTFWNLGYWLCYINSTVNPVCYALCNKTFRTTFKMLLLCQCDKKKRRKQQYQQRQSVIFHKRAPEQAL
Experiment [9] deals with T3, Muscarinic acetylcholine receptor M1. Put plainly: Inhibition of binding of [3H]quinuclidinyl benzilate to Muscarinic acetylcholine receptor M1 in rat cerebral cortical membranes at 100 uM concentration. The class given is cell membranes, Membrane. The essentials:
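Rat cortical membranes with 0.2 nM [3H]quinuclidinyl benzilate in HEPES pH 7.4 with 10 mM MgCl2 and 100 mM NaCl, 30 min at 37 °C, triplicate. Atropine 1 µM defined nonspecific binding. Percent inhibition was read at 100 µM test agent; mean ± SEM, n = 4.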

The target in experiment [10] is T4, Muscarinic acetylcholine receptor M3. The experiment can be described thus: Inhibitory activity against stimulation of [3H]inositol monophosphate accumulation in [3H]inositol-labelled CHO transfected cells mediated by Muscarinic acetylcholine receptor M3.
Target sequence in this assay (P20309 whole entry, looked up): as the sequence (P20309 whole entry) above
Experiment [11] addresses T2, Muscarinic acetylcholine receptor M2. Put plainly: Inhibition of binding of [3H]quinuclidinyl benzilate to muscarinic receptors in membranes of CHO cells transfected with Muscarinic acetylcholine receptor M2. The class given is cell membranes.
Experiment [12] has as its target Muscarinic acetylcholine receptor M4 (Homo sapiens) (UniProt P08173). The experiment can be described thus: Inhibition of binding of [3H]quinuclidinyl benzilate to Muscarinic acetylcholine receptor M4 in membranes of transfected CHO cells.
In experiment [13] the target is T3, Muscarinic acetylcholine receptor M1. The experiment can be described thus: Inhibition of binding of [3H]oxotremorine M to Muscarinic acetylcholine receptor M1 in rat cerebral cortical membranes. In kind it is cell membranes, Membrane. The essentials:
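Agonist radioligand assay: rat cortical membranes with 2 nM [3H]oxotremorine M in 25 mM sodium phosphate pH 7.4 with 5 mM MgCl2, 2 h at 25 °C, in triplicate. Nonspecific binding used 5 µM atropine. Filtration followed by scintillation counting.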

The structures appear in SMILES notation. Substitutions are numbered along the chain they refer to.

For the molecule `CC(=O)OC1CC2CCCC1N2` (stereo not drawn), the IC50 in [1] was 17 nM; in experiment [2] it was 11 nM (agonist); in [3] it was 120 nM; in [6] it was 120 nM. The results for the EC50 in experiment [4] and in experiment [10] were 23 nM and 3.6 nM, respectively. Also, the Ki in experiment [5] was determined as 21000 nM; in [7] it was 5.6 nM; in [8] it was 680 nM; in experiment [9], 22000 nM; in [11], 2.6 nM; in experiment [12], 33 nM. Also, in experiment [13], the Ki stood at 5.6 nM.
